Measured values reported in PubChem BioAssay.
Inconclusive results are not listed.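 How the source made its calls, unless noted: active means inhibition over a set limit, the all-compound mean plus 3 SD, in both replicate runs; inconclusive means over that limit in just one replicate run; inactive means at or under that limit in both runs.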

How the values were obtained:
[1] = OD615 S. cerevisiae growth inhibition, permissive medium, pilot counter-assay, permissive growth control for S. cerevisiae lifespan shortening project (AID 705;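 active means growth inhibition above 25% in both replicates, a cutoff set 3 SD above the mean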); conditions: OD615, 24 h, at 10 µM, active compounds read high
Summary of the method: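 System: Engineered DeaD yeast | Buffer or medium: SC raffinose/galactose permissive medium | Incubation: Cells pre-grown 4 h, then 24 h compound exposure, 30 °C humidified | Measured by: Absorbance (optical density) at 615 nm | Read-out: Reduction in yeast growth (OD615)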

[2] = Restrictive medium S. cerevisiae growth inhibition, OD615, pilot screen of yeast lifespan reduction project, restrictive growth control (AID 706;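 active means growth inhibition above a set limit, 3 SD over mean compound inhibition, in both replicates, cut at about 43% in these data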;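 further: modified DeaD lifespan yeast strain shifted to restrictive glucose medium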); conditions: OD615, 48 h, at 10 µM, active compounds read high
Summary of the method: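 Material: modified S. cerevisiae; Medium: glucose-based CSMM-D restrictive medium; Compound dosing: one concentration, 10 µM final, 0.25% DMSO; Incubation: 48 h compound exposure at 30 °C; Measured by: OD615.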

[3] = viability gain of MRP-1-high H69AR cells under doxorubicin, pilot screen, MRP-1 activator project, CellTiter-Glo, duplicate (AID 807;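 active means viability increase at or above a cutoff of the median across tested compounds plus 3 SD, cut at about 8.5% in these data, passing the limit was not always enough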;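 further: compound pretreatment 18-22 h then 72 h combined with doxorubicin; 0% = doxorubicin alone and 100% = vehicle without doxorubicin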); conditions: H69AR viability with doxorubicin, CellTiter-Glo luminescence; at 10 µM; active compounds read high
[4] = growth suppression of beta-catenin knockout HCT116, pilot screen, human colon tumor cells (AID 823;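 active means cell viability at or below a set limit in both duplicate runs, the limit being the all-compound median minus 4 SD, cut at about 23% in these data, passing the limit was not always enough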;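 further: 0% = wells killed by 20 µM Hyamine and 100% = untreated DMSO cell wells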); conditions: CellTiter-Glo, 60 h, at 10 µM, active compounds read low
[5] = growth suppression of PTEN-deleted HCT116, pilot screen, cell-based, HCT116 clonal line, CellTiter-Glo (AID 824;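 active means viability at or below 27.92% in each of two runs, the all-compound median minus 4 SD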;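 further: 0% = 20 µM Hyamine control and 100% = vehicle cell control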); conditions: 60 h, at 10 µM, active compounds read low
[6] = inhibitors of the yeast RAM network, pilot screen, dse1pr::URA3 reporter, 5-FOA selection (AID 869);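 further: 0% = DMSO wells with no growth and 100% = 10 µM 1-NA-PP1 with full growth; RAM network block rescues cells from 5-FOA so hits raise OD615 growth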; conditions: S. cerevisiae dse1pr::URA3 5-FOA growth, OD615, 2 d; at 10 µM; active compounds read high; strain carries analog-sensitive mutant Cbk1 kinase
[7] = RAM signaling pathway blockade in yeast – S. cerevisiae, Pdr1DBD-CYC8 efflux-inhibited sensitized strain, primary screen (AID 1298;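 active means RAM network inhibition above 8.4% in each of two replicates, 3 SD over the compound average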;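 further: 0% = DMSO untreated cells without growth and 100% = 10 µM 1-NA-PP1 full growth; higher means more yeast growth rescued from 5-FOA killing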); conditions: S. cerevisiae cbk1-as DSE1-URA3 strain, 5-FOA growth OD615, 2 d; at 50 µM; active compounds read high

COCCN1C(=O)c2oc3ccccc3c(=O)c2C1c1ccc(O)c(OC)c1 (stereo not drawn)
inactive: growth inhibition [1] -9.35% | growth inhibition [2] -0.41% | viability increase [3] -3.27% | viability [4] 97.5% | viability [5] 93.2% | inhibition [6] 0.49% | RAM network inhibition [7] 8.37%

O=C(c1ccc(CS(=O)(=O)c2c(Cl)cccc2Cl)o1)N1CCN(c2ccccn2)CC1
inactive: growth inhibition [1] -4.86% | growth inhibition [2] -8.68% | viability increase [3] -3.07% | viability [4] 97.8% | viability [5] 93.1% | inhibition [6] -0.07% | RAM network inhibition [7] 3.34%

O=C(COC(=O)c1cnccn1)c1ccc2c(c1)CCCC2
inactive: growth inhibition [1] -11.3% | growth inhibition [2] -17.1% | viability increase [3] -1.19% | viability [4] 91.9% | viability [5] 88.6% | inhibition [6] 1.32% | RAM network inhibition [7] 1.14%

CCOC(=O)N1CCN(C(=O)C2CCCN(Cc3nc(-c4ccc(Cl)cc4)oc3C)C2)CC1 (stereo not drawn)
inactive: growth inhibition [1] 2.57% | growth inhibition [2] -13.2% | viability increase [3] -4.13% | viability [4] 37.9% | viability [5] 46.5% | inhibition [6] 0.12% | RAM network inhibition [7] 3.55%

CCCOC(=O)CC1C(=O)NCCN1Cc1ccc(F)cc1 (stereo not drawn)
inactive: growth inhibition [1] -12.3% | growth inhibition [2] -6.77% | viability increase [3] -1.04% | viability [4] 104% | viability [5] 98.3% | inhibition [6] 2.83% | RAM network inhibition [7] 1.73%

CC1CCN(C(=O)C(Cc2ccccc2)n2cccc2)CC1 (stereo not drawn)
inactive: growth inhibition [1] -6.79% | growth inhibition [2] -8.94% | viability increase [3] -3.15% | viability [4] 87.9% | viability [5] 79% | inhibition [6] 2.27% | RAM network inhibition [7] 5.92%

CCCC(=O)NCCCc1nc2ccccc2n1C(C)C
inactive: growth inhibition [1] -18.1% | growth inhibition [2] -23.6% | viability increase [3] 1.18% | viability [4] 102% | viability [5] 96.2% | inhibition [6] 1.66% | RAM network inhibition [7] 3.95%

CCC(C)NC(=O)C(NS(=O)(=O)c1ccc2c(c1)c(=O)n(C)c(=O)n2C)c1ccccc1 (stereo not drawn)
inactive: growth inhibition [1] -5.69% | growth inhibition [2] -11.3% | viability increase [3] -1.17% | viability [4] 101% | viability [5] 96.6% | inhibition [6] 1.19% | RAM network inhibition [7] 4.7%

Cc1c(NC(=O)c2ccc3c(c2)OCO3)cccc1-c1nc2ncccc2o1
inactive: growth inhibition [1] -9.32% | growth inhibition [2] -13.2% | viability increase [3] -1.14% | viability [4] 102% | viability [5] 95.3% | inhibition [6] 2.48% | RAM network inhibition [7] 3.92%

O=C(CSc1nc2c(c(=O)n1-c1ccc(F)cc1)SCC2)NCc1ccco1
inactive: growth inhibition [1] 8.53% | growth inhibition [2] 14.1% | viability increase [3] -2.1% | viability [4] 102% | viability [5] 103% | inhibition [6] 1.21% | RAM network inhibition [7] 7.3%

CCC1CCCCN1C(=O)CSc1nnc(-c2ccc(Cl)cc2)o1 (stereo not drawn)
inactive: growth inhibition [1] 0.365% | growth inhibition [2] -5.16% | viability increase [3] 0.28% | viability [4] 87% | viability [5] 90.9% | inhibition [6] 1.89% | RAM network inhibition [7] 5.69%

Cc1ccccc1-c1nnc(-c2ccc(Cl)cc2)o1
inactive: growth inhibition [1] -18.7% | growth inhibition [2] -20.9% | viability increase [3] -6.28% | viability [4] 77.9% | viability [5] 64.8% | inhibition [6] 4.19% | RAM network inhibition [7] 6.89%

CCCCN(C)C(=O)C(Cc1ccccc1)NS(=O)(=O)c1ccc2c(c1)CCC(=O)N2 (stereo not drawn)
inactive: growth inhibition [1] -18.6% | growth inhibition [2] -11.7% | viability increase [3] -2.47% | viability [4] 89.5% | viability [5] 90.2% | inhibition [6] 1.44% | RAM network inhibition [7] 6.27%

COc1ccccc1CNC(=O)c1cnc2sccn2c1=O
inactive: growth inhibition [1] -5.31% | growth inhibition [2] -12.4% | viability increase [3] -2.45% | viability [4] 107% | viability [5] 90.3% | inhibition [6] 2.37% | RAM network inhibition [7] 2.72%

COc1ccc(C2CC(c3cccc(OC)c3)n3nc(N)nc3N2)cc1 (stereo not drawn)
inactive: growth inhibition [1] -5.42% | growth inhibition [2] 9.84% | viability increase [3] 1.37% | viability [4] 100% | viability [5] 92.7% | inhibition [6] 2.04% | RAM network inhibition [7] -1.58%

CCOC(=O)CC1C(=O)NCCN1Cc1cccc(OC)c1 (stereo not drawn)
inactive: growth inhibition [1] -12.5% | growth inhibition [2] -6.96% | viability increase [3] 0.71% | viability [4] 100% | viability [5] 108% | inhibition [6] 0.17% | RAM network inhibition [7] 1.79%

O=c1nc2n(c3sc4c(c13)CCC4)Cc1ccccc1-2
inactive: growth inhibition [1] -15.5% | growth inhibition [2] -9.3% | viability increase [3] -2.14% | viability [4] 94.2% | viability [5] 100% | inhibition [6] 1.48% | RAM network inhibition [7] 1.43%

COC(=O)c1oc2ccc(Br)cc2c1NC(=O)CCCN1C(=O)c2ccccc2C1=O
inactive: growth inhibition [1] -10.3% | growth inhibition [2] -14.3% | viability increase [3] 0.98% | viability [4] 97.7% | viability [5] 98.5% | inhibition [6] 2.69% | RAM network inhibition [7] 7.77%

COc1ccc(OCCNS(=O)(=O)c2ccccc2)cc1
inactive: growth inhibition [1] -18.1% | growth inhibition [2] -18.5% | viability increase [3] 0.87% | viability [4] 94.5% | viability [5] 97.2% | inhibition [6] 0.965% | RAM network inhibition [7] 1.42%

O=C(NCc1cccnc1)NC1(C(F)(F)F)Oc2ccc(Cl)cc2O1 (stereo not drawn)
inactive: growth inhibition [1] -2.96% | growth inhibition [2] -8.97% | viability increase [3] -6.19% | viability [4] 52.6% | viability [5] 58.7% | inhibition [6] 0.4% | RAM network inhibition [7] 0.63%

Cc1nnc(NC(=O)C(C)Sc2nncn2C)s1 (stereo not drawn)
inactive: growth inhibition [1] -15.9% | growth inhibition [2] -22.2% | viability increase [3] 3.71% | viability [4] 107% | viability [5] 94.8% | inhibition [6] 1.18% | RAM network inhibition [7] 1.06%

Cc1ccc(CN2CCN(CC(=O)N3CCC(C(N)=O)CC3)C2=O)cc1
inactive: growth inhibition [1] 0.425% | growth inhibition [2] 1.62% | viability increase [3] -0.17% | viability [4] 105% | viability [5] 101% | inhibition [6] 2.1% | RAM network inhibition [7] 3.53%

O=C(NC(Cc1ccc2c(c1)OCO2)C(=O)N1CCCC1C(=O)O)c1ccccc1 (stereo not drawn)
inactive: growth inhibition [1] -2.82% | growth inhibition [2] 0.59% | viability increase [3] 0.05% | viability [4] 95.1% | viability [5] 98.1% | inhibition [6] 0.125% | RAM network inhibition [7] 6.49%

COc1ccc(C)cc1NC(=O)C1CCCN(S(=O)(=O)c2c(C)noc2/C=C/N(C)C)C1 (stereo not drawn)
inactive: growth inhibition [1] -4.98% | growth inhibition [2] 3.38% | viability increase [3] -0.74% | viability [4] 102% | viability [5] 100% | inhibition [6] -0.18% | RAM network inhibition [7] 4.58%

Cc1ccc(Nc2cc(C)nc3nc(C)nn23)c(C)c1
inactive: growth inhibition [1] -9.53% | growth inhibition [2] 8.84% | viability increase [3] -3.9% | viability [4] 95.1% | viability [5] 96.9% | inhibition [6] -0.02% | RAM network inhibition [7] -0.78%

CCN1C(=O)c2ccccc2S(=O)c2ccc(C(=O)NCCCN3CCCC3=O)cc21 (stereo not drawn)
inactive: growth inhibition [1] -7.88% | growth inhibition [2] -6.62% | viability increase [3] -3.1% | viability [4] 97.5% | viability [5] 87.7% | inhibition [6] 0.64% | RAM network inhibition [7] -1.15%

COC(=O)CSc1nc(C)cc(Oc2ccccc2)n1
inactive: growth inhibition [1] -8.61% | growth inhibition [2] -5.81% | viability increase [3] -1.76% | viability [4] 104% | viability [5] 95.8% | inhibition [6] 1.48% | RAM network inhibition [7] 4.9%

COc1ccc(N2CCN(C(=O)c3ccc4nc(N5CCCCC5)sc4c3)CC2)cc1
inactive: growth inhibition [1] 9.87% | growth inhibition [2] 6.32% | viability increase [3] 0.49% | viability [4] 101% | viability [5] 87% | inhibition [6] 2.52% | RAM network inhibition [7] 6.15%

COc1ccc(Cc2nnc(NC(=O)c3c(-c4ccccc4)noc3C)s2)cc1
inactive: growth inhibition [1] -14% | growth inhibition [2] -3.4% | viability increase [3] 0.94% | viability [4] 88.3% | viability [5] 85.2% | inhibition [6] 1.82% | RAM network inhibition [7] 5.46%

Cc1nc(CC(=O)c2c(C)cc(O)cc2O)cs1
inactive: growth inhibition [1] -12.2% | growth inhibition [2] 1.06% | viability increase [3] 2.92% | viability [4] 90.5% | viability [5] 95.9% | inhibition [6] -0.335% | RAM network inhibition [7] 1.48%

CC1CCN(C(C(=O)Nc2ccc3c(c2)OCO3)c2ccccc2)CC1 (stereo not drawn)
inactive: growth inhibition [1] 3.37% | growth inhibition [2] 10.4% | viability increase [3] -2.94% | viability [4] 83.8% | viability [5] 78.7% | inhibition [6] 2.49% | RAM network inhibition [7] 4.49%

COc1ccccc1N(CC(O)CN1C(=O)NC(C)(C)C1=O)S(=O)(=O)c1ccc(C)cc1 (stereo not drawn)
inactive: growth inhibition [1] -7.72% | growth inhibition [2] -4.29% | viability increase [3] -0.66% | viability [4] 101% | viability [5] 99.9% | inhibition [6] 1.41% | RAM network inhibition [7] 5.03%

CCOC(=O)N1CCN(c2nc(C)cc(C(F)(F)F)n2)CC1
inactive: growth inhibition [1] 1.86% | growth inhibition [2] -23.3% | viability increase [3] 2.84% | viability [4] 102% | viability [5] 96.5% | inhibition [6] 2.92% | RAM network inhibition [7] 2.23%

CCOC(=O)C1CCN(C(=O)CN(c2ccc(OC)cc2)S(=O)(=O)c2c(C)noc2C)CC1
inactive: growth inhibition [1] -7.19% | growth inhibition [2] -5.5% | viability increase [3] -2.59% | viability [4] 98.5% | viability [5] 96.7% | inhibition [6] 2.41% | RAM network inhibition [7] 3.41%
